In ChEMBL document CHEMBL3826935, “Synthesis and Pharmacology of (Pyridin-2-yl)methanol Derivatives as Novel and Selective Transient Receptor Potential Vanilloid 3 Antagonists” (J Med Chem, 2016):

How the values were obtained:
Rattus norvegicus [1] = species on record: Rattus norvegicus; assay: Cardiotoxicity in rat assessed as increase in mean arterial pressure; format: toxicity, organism-based, Artery; conditions: in vivo
Liver microsome [2] = assay: Unbound intrinsic clearance in rat liver microsomes after 5 hrs by LC-MS/MS analysis; format: ADME
In short: (§1)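 Microsomal stability run in an automated high-throughput plate format. Intrinsic clearance corrected for nonspecific microsomal binding using measured unbound fraction (fu,mic), reported as unbound Clint in L/h/kg.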

[3] = molecular target: T1, Transient receptor potential cation channel subfamily V member 3 (Homo sapiens) (UniProt Q8NET8); assay: (§2) Antagonist activity at human TRPV3 expressed in recombinant HEK293 cells assessed as inhibition of 2-APB induced calcium flux by FLIPR analysis; format: cell-based
T1 sequence (whole entry): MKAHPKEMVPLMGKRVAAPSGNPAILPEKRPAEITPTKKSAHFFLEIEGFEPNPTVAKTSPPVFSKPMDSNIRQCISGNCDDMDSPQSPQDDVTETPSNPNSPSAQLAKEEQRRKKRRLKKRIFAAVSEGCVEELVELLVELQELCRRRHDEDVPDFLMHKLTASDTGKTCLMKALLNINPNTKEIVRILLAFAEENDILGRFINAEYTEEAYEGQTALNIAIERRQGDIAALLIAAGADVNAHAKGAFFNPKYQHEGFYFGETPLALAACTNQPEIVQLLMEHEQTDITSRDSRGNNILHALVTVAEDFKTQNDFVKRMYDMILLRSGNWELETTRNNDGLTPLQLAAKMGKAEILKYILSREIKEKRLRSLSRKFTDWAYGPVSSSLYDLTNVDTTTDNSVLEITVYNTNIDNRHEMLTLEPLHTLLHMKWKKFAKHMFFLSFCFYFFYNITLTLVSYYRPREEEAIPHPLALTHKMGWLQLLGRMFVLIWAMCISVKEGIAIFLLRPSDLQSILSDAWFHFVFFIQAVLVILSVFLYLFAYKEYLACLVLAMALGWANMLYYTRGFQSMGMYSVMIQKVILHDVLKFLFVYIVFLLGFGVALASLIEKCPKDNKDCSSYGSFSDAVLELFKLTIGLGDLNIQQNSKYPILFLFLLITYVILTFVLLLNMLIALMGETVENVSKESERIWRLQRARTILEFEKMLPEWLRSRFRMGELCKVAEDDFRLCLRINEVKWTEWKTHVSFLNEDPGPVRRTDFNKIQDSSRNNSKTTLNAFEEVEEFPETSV
In short: (§3)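 HEK293 cells stably expressing human TRPV3 (I25V variant), plated the day before in DMEM + 10% FBS at 37 °C, 5% CO2. Calcium 4 dye loaded in Ca/Mg-free HEPES D-PBS pH 7.4 for 1–2 h at room temperature. Compound dilutions added with 3 min baseline, then 2-APB at 60 µM final; Ca2+ flux read 3 min on FLIPR. Kb from at least duplicates, averaged across independent runs.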

Rattus norvegicus [4] = species on record: Rattus norvegicus; assay: Cardiotoxicity in rat assessed as increase in cardiac contractility at plasma concentration of 4.7 ug/ml; format: toxicity, organism-based
[5] = molecular target: T2, Nuclear receptor subfamily 1 group I member 2 (Homo sapiens, UniProt O75469); assay: Activation of human PXR; format: ADME; conditions: for Activity: human
T2 sequence (O75469 whole entry): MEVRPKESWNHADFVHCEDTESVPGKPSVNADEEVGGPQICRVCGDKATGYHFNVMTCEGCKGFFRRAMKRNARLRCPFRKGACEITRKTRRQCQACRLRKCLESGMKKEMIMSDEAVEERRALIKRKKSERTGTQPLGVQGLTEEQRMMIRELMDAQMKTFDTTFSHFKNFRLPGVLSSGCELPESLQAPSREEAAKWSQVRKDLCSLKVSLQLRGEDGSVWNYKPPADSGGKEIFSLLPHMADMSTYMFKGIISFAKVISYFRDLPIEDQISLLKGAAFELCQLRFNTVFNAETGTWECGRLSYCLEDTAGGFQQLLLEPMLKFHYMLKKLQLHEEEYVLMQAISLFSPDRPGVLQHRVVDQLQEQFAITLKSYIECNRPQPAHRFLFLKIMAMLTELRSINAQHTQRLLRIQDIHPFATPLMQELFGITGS

Liver microsome [6] = assay: Unbound intrinsic clearance in human liver microsomes after 5 hrs by LC-MS/MS analysis; format: ADME; in short: as §1
[7] = Fraction unbound in human plasma; format: ADME, cell-free
Liver microsome [8] = assay: Drug metabolism in rat liver microsomes assessed as alcohol group oxidation after 1 hr by HPLC analysis; format: ADME
In short: (§4)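 Compound incubated in rat liver microsomes for 1 h at 37 °C. Metabolite distribution analysed by HPLC; metabolite structures assigned by 1H NMR.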

Liver microsome [9] = assay: Drug metabolism in rat liver microsomes assessed as cyclobutane ring oxidation after 1 hr by HPLC analysis; format: ADME; in short: as §4
[10] = molecular target: T3, Transient receptor potential cation channel subfamily V member 3 (Homo sapiens, UniProt Q8NET8); assay: as §2; format: cell-based; in short: as §3
T3 sequence (Q8NET8 whole entry): T1 sequence (whole entry)

Liver microsome [11] = assay: Drug metabolism in rat liver microsomes assessed as aromatic ring oxidation after 1 hr by HPLC analysis; format: ADME; in short: as §4
Plasma = assay: Plasma concentration in rat; format: ADME, cell-free
[12] = Cmax in rat at 1 mg/kg, iv or 1 mg/kg, po; format: ADME, organism-based; conditions: in vivo
In short: (§5)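 Rat pharmacokinetics: iv dose 1 mg/kg; po dose 1 or 2 mg/kg depending on compound. AUC taken over 0–8 h. Unbound parameters calculated using plasma free fraction.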

[13] = Half life in rat at 1 mg/kg, iv; format: ADME, organism-based; conditions: in vivo; in short: as §5
[14] = AUC(0 to 8 hrs) in rat at 1 mg/kg, po; format: ADME, organism-based; design: time < 6 hr, dose 1 mg/kg, route oral; conditions: in vivo; in short: as §5
Rattus norvegicus [15] = assay: Unbound AUC(0 to 8 hrs) in rat at 1 mg/kg, po; format: ADME, organism-based; conditions: in vivo; in short: as §5
[16] = Total plasma clearance in rat at 1 mg/kg, iv; format: ADME, organism-based; in short: as §5
[17] = Volume of distribution at steady state in rat at 1 mg/kg, iv or 1 mg/kg, po; format: ADME, organism-based; conditions: in vivo, read-out: Vdss; in short: as §5
[18] = Oral bioavailability in rat at 1 mg/kg; format: ADME, organism-based; conditions: in vivo; in short: as §5
[19] = molecular target: T1, Transient receptor potential cation channel subfamily V member 3 (Homo sapiens); assay: Antagonist activity at human TRPV3 expressed in recombinant HEK293 cells assessed as free plasma level adjusted concentration for inhibition of 2-APB induced calcium flux by FLIPR analysis; format: cell-based
In short: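 FLIPR Kb from the 2-APB (60 µM final) Ca2+ flux assay in human TRPV3 HEK293 cells, converted to an unbound value using the measured free fraction in plasma.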

[20] = […] plasma clearance in rat at 1 mg/kg, iv; format: ADME, organism-based; conditions: read-out: CL free (converted); in short: as §5

Compound	CL free (Liver microsome [2]) [mL/min/kg]	Kb [3] [nM]	Activity [5]	CL free (Liver microsome [6]) [mL/min/kg]	Activity (Rattus norvegicus [1])	Activity (Rattus norvegicus [4])	further results
C[C@]1(O)C[C@@](c2ccc(OC(F)(F)F)cc2)([C@@H](O)c2ccccn2)C1	100	> 10400	Not Active	50	Non-toxic	Non-toxic	
O[C@H](c1ccccn1)[C@]1(c2cccc(C(F)(F)F)c2)C[C@@H](O)C1	100	210	Not Active	50	Non-toxic	Non-toxic	
O[C@H](c1ccccn1)C1(c2ccc(Cl)c(Cl)c2)CCC1	2520	80		683			fraction unbound [7]: 0.007; Drug metabolism (Liver microsome [8]): metabolite_detected; Drug metabolism (Liver microsome [9]): metabolite_detected; IC50 [10]: 160 nM; Drug metabolism (Liver microsome [11]): metabolite_detected
O[C@H](c1ccccn1)[C@]1(c2ccc(C(F)(F)F)cc2)C[C@@H](O)C1	50	1870	Not Active	33	Non-toxic	Non-toxic	
O[C@H](c1ccccn1)[C@]1(c2ccnc(C(F)(F)F)c2)C[C@@H](O)C1	200	530	Not Active	83	Non-toxic	Non-toxic	
O[C@H](c1ccccn1)C1(c2ccc(OC(F)(F)F)cc2)CC(F)(F)C1	200	40		183	16%	29%	EC50 [5]: 5700 nM; Cp (Plasma): 4700 ng/mL
C[C@]1(c2ccc(OC(F)(F)F)cc2)C[C@](O)(c2ccccn2)CO1 (single isomer, unassigned)	167	420		120			fraction unbound [7]: 0.06; Cmax [12]: 130 ng/mL; half-life [13]: 3.8 h; AUC(0-t) at 6 h [14]: 930 ng·h/mL; fAUC (Rattus norvegicus [15]): 30 ng·h/mL; clearance [16]: 10 mL/min/kg; Vd [17]: 3.2 L/kg; bioavailability [18]: 56%; Kb [19]: 12000 nM; clearance [20]: 293 mL/min/kg
O[C@H](c1ccccn1)[C@]1(c2ccnc(C(F)(F)F)c2)C[C@H](O)C1	50	60	Not Active	33	Non-toxic	Non-toxic	

More lines, main results first:

CL free (Liver microsome [2]) [mL/min/kg]	Kb [3] [nM]	Activity [5]	CL free (Liver microsome [6]) [mL/min/kg]	Compound	Activity (Rattus norvegicus [1])	Activity (Rattus norvegicus [4])	further results
67	1550	Not Active	33	C[C@]1(O)C[C@](c2cccc(C(F)(F)F)c2)([C@H](O)c2ccccn2)C1	Non-toxic	Non-toxic	
100	4790	Not Active	33	C[C@]1(O)C[C@](c2ccc(C(F)(F)F)cc2)([C@H](O)c2ccccn2)C1	Non-toxic	Non-toxic	
130	330	Not Active	67	C[C@]1(O)C[C@@](c2ccc(OC(F)(F)F)cc2)([C@H](O)c2ccccn2)C1	Non-toxic	Non-toxic	
100	> 9100	Not Active	33	C[C@]1(O)C[C@](c2cc(C(F)(F)F)ccn2)([C@@H](O)c2ccccn2)C1	Non-toxic	Non-toxic	
100	1510	Not Active	50	C[C@]1(O)C[C@](c2ccc(OC(F)(F)F)cc2)([C@H](O)c2ccccn2)C1	Non-toxic	Non-toxic	
